Reference: ChEMBL document CHEMBL2062435, “Synthesis and in vitro antibacterial activity of gemifloxacin derivatives containing a substituted benzyloxime moiety” (2012)

Columns and labels:
Assay type in all cases: functional
Staphylococcus aureus [1] = test: Antimicrobial activity against Staphylococcus aureus ATCC […] after 18-24 hrs by two-fold serial dilution method
How it was run: (§1)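 Agar-medium twofold serial dilution against Gram-positive and Gram-negative strains; MIC taken as the lowest compound concentration giving complete inhibition of bacterial growth after incubation at 35 °C for 18-24 h.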

Staphylococcus aureus [2] = test: Antimicrobial activity against extended spectrum beta-lactamases-producing methicillin-resistant Staphylococcus aureus 10-11 after 18-24 hrs by two-fold serial dilution method
How it was run: (§2)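 Agar twofold serial dilution MIC against clinical isolates. MIC was taken as the lowest concentration giving complete inhibition of bacterial growth after incubation at 35 °C for 18-24 h.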

Staphylococcus aureus [3] = test: Antimicrobial activity against extended spectrum beta-lactamases-producing methicillin-resistant Staphylococcus aureus 10-15 after 18-24 hrs by two-fold serial dilution method; how it was run: as §2
Staphylococcus aureus [4] = test: Antimicrobial activity against extended spectrum beta-lactamases-producing methicillin-sensitive Staphylococcus aureus 10-13 after 18-24 hrs by two-fold serial dilution method; how it was run: as §1
Staphylococcus aureus [5] = test: Antimicrobial activity against extended spectrum beta-lactamases-producing methicillin-sensitive Staphylococcus aureus 10-14 after 18-24 hrs by two-fold serial dilution method; how it was run: as §1
[6] = system: Staphylococcus epidermidis; test: Antimicrobial activity against extended spectrum beta-lactamases-producing methicillin-resistant Staphylococcus epidermidis 10-10 after 18-24 hrs by two-fold serial dilution method; how it was run: as §2
[7] = system: Staphylococcus epidermidis; test: Antimicrobial activity against extended spectrum beta-lactamases-producing methicillin-resistant Staphylococcus epidermidis 10-13 after 18-24 hrs by two-fold serial dilution method; how it was run: as §2
[8] = system: Staphylococcus epidermidis; test: Antimicrobial activity against extended spectrum beta-lactamases-producing methicillin-sensitive Staphylococcus epidermidis 10-11 after 18-24 hrs by two-fold serial dilution method; how it was run: as §1
[9] = system: Staphylococcus epidermidis; test: Antimicrobial activity against extended spectrum beta-lactamases-producing methicillin-sensitive Staphylococcus epidermidis 10-13 after 18-24 hrs by two-fold serial dilution method; how it was run: as §1
[10] = system: Staphylococcus epidermidis; test: Antimicrobial activity against extended spectrum beta-lactamases-producing methicillin-sensitive Staphylococcus epidermidis 10-15 after 18-24 hrs by two-fold serial dilution method; how it was run: as §1
Enterococcus faecalis [11] = test: Antimicrobial activity against Enterococcus faecalis 10-5 after 18-24 hrs by two-fold serial dilution method; how it was run: as §1
Enterococcus faecalis [12] = test: Antimicrobial activity against Enterococcus faecalis 10-6 after 18-24 hrs by two-fold serial dilution method; how it was run: as §1
Enterococcus faecalis [13] = test: Antimicrobial activity against Enterococcus faecalis 10-7 after 18-24 hrs by two-fold serial dilution method; how it was run: as §1
Enterococcus faecium [14] = test: Antimicrobial activity against Enterococcus faecium 10-5 after 18-24 hrs by two-fold serial dilution method; how it was run: as §1
Enterococcus faecium [15] = test: Antimicrobial activity against Enterococcus faecium 10-9 after 18-24 hrs by two-fold serial dilution method; how it was run: as §1
Streptococcus pneumoniae [16] = test: Antimicrobial activity against extended spectrum beta-lactamases-producing Streptococcus pneumoniae 10-1 after 18-24 hrs by two-fold serial dilution method; how it was run: as §1
Streptococcus pneumoniae [17] = test: Antimicrobial activity against extended spectrum beta-lactamases-producing Streptococcus pneumoniae 10-4 after 18-24 hrs by two-fold serial dilution method; how it was run: as §1
Escherichia coli [18] = test: Antimicrobial activity against Escherichia coli ATCC 25922 after 18-24 hrs by two-fold serial dilution method; how it was run: as §1
Escherichia coli [19] = test: Antimicrobial activity against Escherichia coli 10-1 after 18-24 hrs by two-fold serial dilution method; how it was run: as §1
Escherichia coli [20] = test: Antimicrobial activity against Escherichia coli 10-2 after 18-24 hrs by two-fold serial dilution method; how it was run: as §1
Escherichia coli [21] = test: Antimicrobial activity against extended spectrum beta-lactamases-producing Escherichia coli 10-2 after 18-24 hrs by two-fold serial dilution method; how it was run: as §1
Escherichia coli [22] = test: Antimicrobial activity against Escherichia coli 10-3 after 18-24 hrs by two-fold serial dilution method; how it was run: as §1
Escherichia coli [23] = test: Antimicrobial activity against extended spectrum beta-lactamases-producing Escherichia coli 10-3 after 18-24 hrs by two-fold serial dilution method; how it was run: as §1
Escherichia coli [24] = test: Antimicrobial activity against extended spectrum beta-lactamases-producing Escherichia coli 10-4 after 18-24 hrs by two-fold serial dilution method; how it was run: as §1
Klebsiella pneumoniae [25] = test: Antimicrobial activity against extended spectrum beta-lactamases-producing Klebsiella pneumoniae 10-1 after 18-24 hrs by two-fold serial dilution method; how it was run: as §1
Klebsiella pneumoniae [26] = test: Antimicrobial activity against Klebsiella pneumoniae 10-2 after 18-24 hrs by two-fold serial dilution method; how it was run: as §1
Klebsiella pneumoniae [27] = test: Antimicrobial activity against extended spectrum beta-lactamases-producing Klebsiella pneumoniae 10-2 after 18-24 hrs by two-fold serial dilution method; how it was run: as §1
Klebsiella pneumoniae [28] = test: Antimicrobial activity against Klebsiella pneumoniae 10-3 after 18-24 hrs by two-fold serial dilution method; how it was run: as §1
Klebsiella pneumoniae [29] = test: Antimicrobial activity against extended spectrum beta-lactamases-producing Klebsiella pneumoniae 10-3 after 18-24 hrs by two-fold serial dilution method; how it was run: as §1
Klebsiella pneumoniae [30] = test: Antimicrobial activity against Klebsiella pneumoniae 10-4 after 18-24 hrs by two-fold serial dilution method; how it was run: as §1
Pseudomonas aeruginosa [31] = test: Antimicrobial activity against Pseudomonas aeruginosa 10-12 after 18-24 hrs by two-fold serial dilution method; how it was run: as §1
Pseudomonas aeruginosa [32] = test: Antimicrobial activity against extended spectrum beta-lactamases-producing Pseudomonas aeruginosa 10-5 after 18-24 hrs by two-fold serial dilution method; how it was run: as §1
Pseudomonas aeruginosa [33] = test: Antimicrobial activity against extended spectrum beta-lactamases-producing Pseudomonas aeruginosa 10-9 after 18-24 hrs by two-fold serial dilution method; how it was run: as §1
Pseudomonas aeruginosa [34] = test: Antimicrobial activity against extended spectrum beta-lactamases-producing Pseudomonas aeruginosa 10-15 after 18-24 hrs by two-fold serial dilution method; how it was run: as §1
Pseudomonas aeruginosa [35] = test: Antimicrobial activity against extended spectrum beta-lactamases-producing Pseudomonas aeruginosa 10-18 after 18-24 hrs by two-fold serial dilution method; how it was run: as §1
Pseudomonas aeruginosa [36] = test: Antimicrobial activity against extended spectrum beta-lactamases-producing Pseudomonas aeruginosa 10-20 after 18-24 hrs by two-fold serial dilution method; how it was run: as §1

Structure (SMILES) | MIC (Staphylococcus aureus [1]) [mg/L] | MIC (Staphylococcus aureus [2]) [mg/L] | MIC (Staphylococcus aureus [3]) [mg/L] | MIC (Staphylococcus aureus [4]) [mg/L] | MIC (Staphylococcus aureus [5]) [mg/L] | MIC [6] [mg/L] | MIC [7] [mg/L] | MIC [8] [mg/L] | MIC [9] [mg/L] | MIC [10] [mg/L] | MIC (Enterococcus faecalis [11]) [mg/L] | MIC (Enterococcus faecalis [12]) [mg/L] | MIC (Enterococcus faecalis [13]) [mg/L] | MIC (Enterococcus faecium [14]) [mg/L] | MIC (Enterococcus faecium [15]) [mg/L] | MIC (Streptococcus pneumoniae [16]) [mg/L] | MIC (Streptococcus pneumoniae [17]) [mg/L] | MIC (Escherichia coli [18]) [mg/L] | MIC (Escherichia coli [19]) [mg/L] | MIC (Escherichia coli [20]) [mg/L] | other results
COc1cc(F)c(CO/N=C2\CN(c3nc4c(cc3F)c(=O)c(C(=O)O)cn4C3CC3)CC2CN)cc1OC.CS(=O)(=O)O (racemic) | 0.03 | 1 | 0.125 | 0.03 | 0.03 | 0.5 | 0.25 | 1 | 0.03 | 2 | 0.25 | 2 | 1 | 4 | 8 | 0.25 | 0.03 | 0.125 | > 128 | > 128 | MIC (Escherichia coli [21]): > 128 mg/L; MIC (Escherichia coli [22]): > 128 mg/L; MIC (Escherichia coli [23]): > 128 mg/L; MIC (Escherichia coli [24]): > 128 mg/L; MIC (Klebsiella pneumoniae [25]): > 128 mg/L; MIC (Klebsiella pneumoniae [26]): > 128 mg/L; MIC (Klebsiella pneumoniae [27]): > 128 mg/L; MIC (Klebsiella pneumoniae [28]): > 128 mg/L; MIC (Klebsiella pneumoniae [29]): > 128 mg/L; MIC (Klebsiella pneumoniae [30]): > 128 mg/L; MIC (Pseudomonas aeruginosa [31]): > 128 mg/L; MIC (Pseudomonas aeruginosa [32]): > 128 mg/L; MIC (Pseudomonas aeruginosa [33]): > 128 mg/L; MIC (Pseudomonas aeruginosa [34]): > 128 mg/L; MIC (Pseudomonas aeruginosa [35]): > 128 mg/L; MIC (Pseudomonas aeruginosa [36]): > 128 mg/L
COc1cc(CO/N=C2\CN(c3nc4c(cc3F)c(=O)c(C(=O)O)cn4C3CC3)CC2CN)ccc1OC(F)F.CS(=O)(=O)O (racemic) | 0.008 | 2 | 0.5 | 0.06 | 0.03 | 2 | 4 | 0.25 | 8 | 4 | 2 | 8 | 4 | 8 | 16 | 0.25 | 2 | 0.06 | > 128 | 16 | MIC (Escherichia coli [21]): > 128 mg/L; MIC (Escherichia coli [22]): 16 mg/L; MIC (Escherichia coli [23]): > 128 mg/L; MIC (Escherichia coli [24]): 8 mg/L; MIC (Klebsiella pneumoniae [25]): > 128 mg/L; MIC (Klebsiella pneumoniae [26]): > 128 mg/L; MIC (Klebsiella pneumoniae [27]): > 128 mg/L; MIC (Klebsiella pneumoniae [28]): 8 mg/L; MIC (Klebsiella pneumoniae [29]): > 128 mg/L; MIC (Klebsiella pneumoniae [30]): > 128 mg/L; MIC (Pseudomonas aeruginosa [31]): 8 mg/L; MIC (Pseudomonas aeruginosa [32]): 8 mg/L; MIC (Pseudomonas aeruginosa [33]): 8 mg/L; MIC (Pseudomonas aeruginosa [34]): 32 mg/L; MIC (Pseudomonas aeruginosa [35]): 16 mg/L; MIC (Pseudomonas aeruginosa [36]): 8 mg/L
COc1cc(Br)c(CO/N=C2\CN(c3nc4c(cc3F)c(=O)c(C(=O)O)cn4C3CC3)CC2CN)cc1OC.CS(=O)(=O)O (racemic) | < 0.008 | > 128 | 0.125 | 0.03 | 0.5 | 0.5 | 0.25 | 0.5 | 0.03 | 2 | 1 | 4 | 2 | 64 | 64 | 1 | 0.125 | 0.5 | > 128 | > 128 | MIC (Escherichia coli [21]): > 128 mg/L; MIC (Escherichia coli [22]): > 128 mg/L; MIC (Escherichia coli [23]): > 128 mg/L; MIC (Escherichia coli [24]): > 128 mg/L; MIC (Klebsiella pneumoniae [25]): > 128 mg/L; MIC (Klebsiella pneumoniae [26]): > 128 mg/L; MIC (Klebsiella pneumoniae [27]): > 128 mg/L; MIC (Klebsiella pneumoniae [28]): > 128 mg/L; MIC (Klebsiella pneumoniae [29]): > 128 mg/L; MIC (Klebsiella pneumoniae [30]): > 128 mg/L; MIC (Pseudomonas aeruginosa [31]): > 128 mg/L; MIC (Pseudomonas aeruginosa [32]): > 128 mg/L; MIC (Pseudomonas aeruginosa [33]): > 128 mg/L; MIC (Pseudomonas aeruginosa [34]): > 128 mg/L; MIC (Pseudomonas aeruginosa [35]): > 128 mg/L; MIC (Pseudomonas aeruginosa [36]): > 128 mg/L
